Measurements as given in ChEMBL document CHEMBL1153490, “Spiroadamantyl 1,2,4-trioxolane, 1,2,4-trioxane, and 1,2,4-trioxepane pairs: relationship between peroxide bond iron(II) reactivity, heme alkylation efficiency, and antimalarial activity” (Bioorg Med Chem Lett, 2009).
Values after ≈ are worked out from the molar mass of the structure shown.

Key:
[1] = tested on: Plasmodium falciparum (NF54); assay: Antimalarial activity against chloroquine-sensitive Plasmodium falciparum NF54
[2] = Induction of heme alkylation measured within 30 seconds by visible spectrophotometry; parameters: concentration or dose not given beside the values
Plasmodium berghei = assay: Antimalarial activity as reduced parasitaemia after 3 days against Plasmodium berghei infected NMRI mice (Mus musculus) at 100 mg/kg peroral dose; format: functional; parameters: scale not given: the % may be the effect or the level left; conditions: route oral
Outline: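 Groups of three P. berghei-infected NMRI mice were dosed orally one day post-infection at 100 mg/kg. Compounds were dissolved or suspended in 3% ethanol and 7% Tween 80.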

Plasmodium falciparum = assay: Antimalarial activity against chloroquine-resistant Plasmodium falciparum K1 […]; format: functional, organism-based

SMILES | IC50 [1] [µg/mL] | Activity [2] [%] | Activity (Plasmodium berghei) [%] | IC50 (Plasmodium falciparum) [µg/mL]
c1ccc([C@H]2CCOC3(OO2)C2CC4CC(C2)CC3C4)cc1 (stereo not given in full) | > 1 | 1 | – | –
C[C@@H]1CC[C@H]2[C@@H](C)C(=O)O[C@@H]3O[C@@]4(C)CC[C@@H]1[C@]32OO4 [ARTEMISININ] | 0.0028 (≈ 0.00992 µM) | – | 98 | –
C1CC[C@]2(CC1)CCO[C@]1(OO2)C2CC3CC(C2)CC1C3 | > 1 | 25 | 0 | –
C1CCC2(CC1)COC1(OO2)C2CC3CC(C2)CC1C3 (stereo not given) | 0.044 (≈ 0.158 µM) | 45 | 0 | 0.054 (≈ 0.194 µM)
C[C@]1(c2ccccc2)COC2(OO1)C1CC3CC(C1)CC2C3 (stereo not given in full) | 0.022 (≈ 0.0732 µM) | – | 0 | 0.019 (≈ 0.0632 µM)
CC(C)(N)CNC(=O)C[C@H]1CC[C@]2(CC1)OO[C@]1(O2)C2CC3CC(C2)CC1C3 | – | 83 | – | –
c1ccc([C@H]2COC3(OO2)C2CC4CC(C2)CC3C4)cc1 (stereo not given in full) | 0.019 (≈ 0.0663 µM) | 55 | 96 | 0.0091 (≈ 0.0318 µM)
c1ccc([C@@H]2OOC3(O2)C2CC4CC(C2)CC3C4)cc1 (stereo not given in full) | > 1 | 50 | 25 | 0.4 (≈ 1.47 µM)
C1CCC2(CC1)OOC1(O2)C2CC3CC(C2)CC1C3 (stereo not given) | 0.0014 (≈ 0.0053 µM) | 86 | >99.99 | –
C[C@@]1(c2ccccc2)OOC2(O1)C1CC3CC(C1)CC2C3 (stereo not given in full) | 0.0034 (≈ 0.0119 µM) | 67 | 99 | 0.0029 (≈ 0.0101 µM)
